A selection: hits, their analogues and other compounds. The true share with any hit is near 29%.
tolC growth inh: growth inhibitors of E. coli tolC mutant, primary screen, strain BW25113 ΔtolC::kan, 384-well | OD615 | 2.2% of 65,000 active | growth inhibition, % at 10 µM (by protocol);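 active = growth inhibition at or above a cutoff equal to the mean over every tested compound plus 3 SD, cut at about 60% in these data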;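 also: growth measured after 20 h incubation at 37 °C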
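Test system: tolC-deleted E. coli BW25113 | Medium: LB with kanamycin 50 µg/mL | Compound dosing: Single concentration, 10 µM final per compound | Schedule: 37 °C, 20 h exposure | Measured by: OD at 615 nm | Evaluation: Percent growth inhibition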
E coli WT exp: growth inhibitors of wild-type E. coli, primary screen, strain BW25113, expanded library, OD600; AID 710, 2007; growth inhibition, % at 100 µM; 0.15% of 98,000 active; OD600 absorbance;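 active = growth inhibition above about 50% at one test dose, limit read from the data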;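 also: growth measured after 20 h incubation at 37 °C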
CYP2C9 activ: human CYP2C9 activators, primary screen, biochemical, luminescence. Cytochrome P450 2C9 (Homo sapiens), P11712. recombinant CYP2C9, luciferin-H conversion; active compounds read high; factor 1 = untreated enzyme, 0 = blocked. activation factor at 5 µM. 1.4% of 96,000 active;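 active = activation factor of 2 or more for CYP2C9 at a 5 µM dose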
CYP2C9 inhib: blockers of cytochrome P450 2C9 activity – biochemical, luminescence, ADME assay, primary screen. 20% of 96,000 active. P11712. CYP2C9 Supersomes, luciferin-H conversion. inhibition, % at 5 µM. AID 777, 2007;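 active = blocking of liver enzyme CYP2C9 beyond about 50% at 5 µM, limit read from the data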
CYP2C19 act: human CYP2C19 activators, primary screen, biochemical, luminescence | activation factor at 5 µM | Cytochrome P450 2C19 (Homo sapiens), P33261 | recombinant CYP2C19, luciferin-H EGE luminescence; active compounds read high; 0 = fully inhibited enzyme, 1 = untreated enzyme | 96,000 tested, under 10 active;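 active = activation factor of at least 2 at 5 µM in the primary screen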
Target sequence (P33261 whole entry, looked up): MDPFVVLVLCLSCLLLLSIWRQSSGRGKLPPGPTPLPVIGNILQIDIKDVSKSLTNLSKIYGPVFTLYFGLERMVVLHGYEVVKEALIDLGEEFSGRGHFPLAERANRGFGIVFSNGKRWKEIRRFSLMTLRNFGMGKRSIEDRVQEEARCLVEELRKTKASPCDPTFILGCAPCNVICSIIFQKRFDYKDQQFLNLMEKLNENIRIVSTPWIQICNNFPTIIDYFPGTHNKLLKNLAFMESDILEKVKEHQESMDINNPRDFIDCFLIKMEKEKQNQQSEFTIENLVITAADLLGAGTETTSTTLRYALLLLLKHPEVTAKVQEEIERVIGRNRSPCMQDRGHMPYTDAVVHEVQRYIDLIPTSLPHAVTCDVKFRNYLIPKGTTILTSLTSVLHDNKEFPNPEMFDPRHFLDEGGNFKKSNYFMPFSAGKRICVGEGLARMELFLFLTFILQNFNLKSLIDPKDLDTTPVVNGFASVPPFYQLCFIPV
CYP2C19 inh: blockers of cytochrome P450 2C19 activity – biochemical, luminescence, ADME assay, primary screen; P33261; CYP2C19 Supersomes, luciferin-H EGE luminescence, 30 min; inhibition, % at 5 µM; 21% of 96,000 active; AID 778, 2007;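 active = CYP2C19 inhibition above a set limit at 5 µM in the primary screen, cut at about 50% in these data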
Of the large screens only hits and unclear results are named; the others gave an inactive call.

O=C(CN1C(=O)CSc2ccccc21)Nc1ccc2c(c1)OCCO2	CYP2C9 activ 2.2
CCNS(=O)(=O)c1ccc(CCC(=O)Nc2cc(Cl)ccc2Oc2ccccc2)cc1	CYP2C9 inhib 82, CYP2C19 inh 64 (no result: tolC growth inh)
CCOC(=O)N1CCN(Cc2nc(N)nc(Nc3ccc(Oc4ccccc4)cc3)n2)CC1	CYP2C9 inhib 80.7
CCOC(=O)c1sc2nc(CC(=O)OC)nc(NCCN3CCOCC3)c2c1C	CYP2C9 inhib 51, CYP2C19 inh 54
COc1ccc(C(=O)N(c2ccccc2)C2C=CS(=O)(=O)C2)cc1 (stereo not given)	none
COCCNC(=O)C(OC(=O)c1cc2oc(C)cc2n1C)C(C)C (stereo not given)	none (no result: tolC growth inh)
CCOC(=O)Cc1csc(SC(C)C(=O)Nc2ccc(NC(C)=O)cc2)n1 (stereo not given)	CYP2C9 inhib 91, CYP2C19 inh 68 (no result: tolC growth inh)
CCN(CC)C(=O)c1cc(-c2ccc(Br)cc2)on1	none
COCCn1c(C)cc(C(=O)CSc2nc(C)cc(C)c2C#N)c1C	CYP2C19 inh 78
Cc1ccc(C)c(N(CC(N)=O)S(C)(=O)=O)c1	none
Cc1ccc(C)c(S(=O)(=O)NCc2ccc(C(=O)NCc3ccccn3)cc2)c1	CYP2C9 inhib 89, CYP2C19 inh 89 (no result: tolC growth inh)
O=C(COc1ccccc1Cl)N1CCCC1	none
CCc1ccc(NC(=O)N(C2CCCCC2)C(C)c2cccnc2)cc1 (stereo not given)	none (no result: tolC growth inh)
O=S(=O)(/C=C/c1ccccc1)N1CCN(c2ccc(F)cc2)CC1	none (no result: tolC growth inh)
CC(C)CN(C(=O)COC(=O)C12CC3CC(CC(O)(C3)C1)C2)C1CCS(=O)(=O)C1 (stereo not given)	none
COc1cc(C2NC(=O)NC(C)=C2C(=O)OC(C)(C)C)ccc1OCC(N)=O (stereo not given)	none
O=C1CC(N(C(=O)c2ccco2)c2ccc(F)cc2)C(=O)N1c1ccc(F)cc1 (stereo not given)	none (no result: tolC growth inh)
CC(=O)Nc1cnn(Cc2ccc(Br)cc2)c1	CYP2C19 inh 66.4
CCC(=O)Nc1nc2c(OC)ccc(OC)c2s1	none
COC(=O)C1CCN(S(=O)(=O)c2ccc(NC(C)=O)cc2)CC1	none (no result: tolC growth inh)
O=C(CCCSc1nc2ccccc2s1)NCc1ccco1	CYP2C19 inh 76
O=C1/C(=C/c2cccc(F)c2)CSc2sccc21	CYP2C9 inhib 54 (no result: tolC growth inh)
COc1cc(-c2nnc(COc3ccc4ccccc4c3)o2)cc(OC)c1OC	none
C(=N\n1cnnc1)/c1ccccc1OCCOc1ccccc1	CYP2C19 inh 78
O=Cc1ccc(OCC(=O)NC(=O)NC2CCCCC2)cc1	none (no result: tolC growth inh)
CN(CCOC(=O)c1cccc(Br)c1)C(C)(C)C	CYP2C9 inhib 60
Cc1ccc(C(=O)CSc2nnc(-c3c[nH]c4ccccc34)o2)cc1	CYP2C9 inhib 53.1 (no result: tolC growth inh)
Cn1c(=O)c2c(nc(OCc3cccnc3)n2Cc2c(F)cccc2Cl)n(C)c1=O	CYP2C9 inhib 51.5
CCn1c2ccccc2c2cc(NS(=O)(=O)c3ccccc3C)ccc21	CYP2C9 inhib 81.2, CYP2C19 inh 65.8 (no result: tolC growth inh)
O=C(Nc1ccc(N2CCOCC2)cc1)c1ccc2nc(-c3ccco3)c(-c3ccco3)nc2c1	none
O=C(CN1CCC(n2nnc3cc(C(F)(F)F)ccc32)CC1)Nc1ccc2c(c1)OCCO2	CYP2C9 inhib 87.3, CYP2C19 inh 82.1
Cc1nn(Cc2n[nH]c(=S)n2Cc2ccccc2)c(C)c1Cl	CYP2C19 inh 53 (no result: tolC growth inh)
COc1ccc(-n2c(SC)nc(O)c(Cc3ccccc3)c2=O)cc1	none (no result: tolC growth inh)
CC1CCN(CCCNC(=O)c2ccc(CSCc3cccc(Cl)c3)o2)CC1	none (no result: tolC growth inh)
Cc1nn(C)c(C)c1/C=N/NC(=O)c1csc2ccccc12	none (no result: tolC growth inh)
CCOC(=O)c1c(NC(=O)CSc2nnc(C)s2)sc2c1CCCCC2	CYP2C9 inhib 55 (no result: tolC growth inh)
COc1ccccc1NC(=O)CSc1nnc(CNC(=O)COc2ccc(Cl)cc2)o1	CYP2C9 activ 2.2, CYP2C19 inh 59
Cc1ccc(OCCN2C(=O)c3ccccc3C2=O)c(C)c1	none
Cc1cccc(NC(=O)CC2NC3CCCCC3NC2=O)c1 (stereo not given)	none
COc1ccc(N/C(=C(/C(Cl)=C(Cl)Cl)[N+](=O)[O-])n2nnc3ccccc32)cc1	CYP2C9 inhib 55 (no result: tolC growth inh)
CCOc1ccccc1C(=O)Nc1ccc(-c2nnc(-c3ccc(C)cc3)o2)cc1	none (no result: E coli WT exp, CYP2C9 activ, CYP2C9 inhib, CYP2C19 act, CYP2C19 inh)
COC(=O)c1nnn(CC(=O)Nc2cc(Cl)ccc2C)c1C(=O)OC	CYP2C9 inhib 54, CYP2C19 inh 55
O=C(NCCC1=CCCCC1)c1ccc(Cl)c(S(=O)(=O)N2CCOCC2)c1	CYP2C9 inhib 60, CYP2C19 inh 51
CCOC(=O)C1CCCN(Cc2ccccc2Cl)C1 (stereo not given)	CYP2C19 inh 80 (no result: tolC growth inh)
COc1ccccc1CNc1ccc(N2CCOCC2)c(C(=O)O)c1	none
Clc1ccccc1OCc1nc(-c2ccccn2)no1	CYP2C19 inh 84.7
COc1cc(C(O)P(=O)(OC2CCCCC2)c2ccc(N(C)C)cc2)cc(OC)c1OC (stereo not given)	CYP2C19 inh 84
Cc1nn(C)cc1CNC(=O)c1ccc(Br)o1	none
CCC(Sc1nc(C)cc(=O)[nH]1)C(=O)Nc1nc(-c2ccccc2)cs1 (stereo not given)	CYP2C9 inhib 88, CYP2C19 inh 71 (no result: tolC growth inh)
O=C(Nc1ccc(Cl)c(Cl)c1)c1ccncc1	CYP2C9 inhib 53.7, CYP2C19 inh 96.3
CCOC(=O)c1sc2nc(N3CCCC3)c3c(c2c1N)CC(C)(C)OC3	none
CCCCc1ccc(/C=C2\C(=O)c3ccccc3C(O)=C2C(=O)OCC)cc1	CYP2C9 inhib 90, CYP2C19 inh 67 (no result: tolC growth inh)
CC(C)Cc1nc(N2CCN(C(=O)c3ccco3)CC2)c(C#N)c2c1CCC2	CYP2C9 inhib 97.5, CYP2C19 inh 99.0
Cc1onc(-c2c(Cl)cccc2Cl)c1C(=O)n1nnc2ccccc21	none (no result: tolC growth inh)
CC1CN=C(N(C(=O)Nc2ccccc2)c2ccc(F)cc2)S1 (stereo not given)	CYP2C9 inhib 76, CYP2C19 inh 76 (no result: tolC growth inh)
COCCOC(=O)C1=C(C)N(Cc2ccccc2)C(=O)NC1c1cccc(OC)c1OC (stereo not given)	CYP2C9 inhib 90, CYP2C19 inh 99
CC(O)CNC(=O)c1ccc(-c2nn(C)c(=O)c3ccccc23)cc1 (stereo not given)	none (no result: tolC growth inh)
COC(=O)c1cccc(NS(=O)(=O)c2ccc(NC(C)=O)cc2)c1C	none (no result: tolC growth inh)
CCN1CCCC1CNS(=O)(=O)c1cc(Br)cc2c1N(C(=O)C1CC1)CC2 (stereo not given)	none
CC(NC(=O)Cn1cc(C(=O)C2CC2)c2ccccc21)c1ccccc1 (stereo not given)	CYP2C19 inh 59.2 (no result: tolC growth inh)
COc1ccc(CCNC(=O)C(C)OC(=O)c2ccco2)cc1OC (stereo not given)	none
C=C(C)Cn1c(SCC)nc2ccccc2c1=O	CYP2C19 inh 88
CCc1nc(C)cn1S(=O)(=O)c1cc(Br)ccc1OC	CYP2C19 inh 96
CCOC(=O)COc1cc2c3c(c(=O)oc2cc1C)CCCC3	CYP2C9 inhib 60

Bioassay records: PubChem, several laboratories
